Test results reported in ChEMBL document CHEMBL1955742, “Synthesis and SAR studies of phenanthroindolizidine and phenanthroquinolizidine alkaloids as potent anti-tumor agents” (2012).

Legend:
Type in all cases: functional
A549 [1] = assay: Antiproliferative activity against human A549 cells after 72 hrs by MTT assay; conditions: Homo sapiens, A549, 72 h
Procedure, shortened: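 A549 human lung adenocarcinoma epithelial cells were seeded and grown for 24 h, then exposed to compounds for a further 72 h. Proliferation was read by MTT, as assigned in the table footnote. GI50 was calculated by the Logit method from at least three independent experiments.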

HL-60 [2] = assay: Antiproliferative activity against human HL60 cells after 72 hrs by SRB assay; conditions: Homo sapiens, HL-60, 72 h
Procedure, shortened: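 HL60 human promyelocytic leukemia cells were seeded and grown for 24 h, then given compounds and cultured for another 72 h. Read-out was SRB, per the table footnote. GI50 was obtained by the Logit method from three or more independent experiments.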

HL-60 [3] = assay: Antiproliferative activity against human HL60 cells at 10^-7 mol/L after 72 hrs by SRB assay; conditions: HL-60, 72 h
A549 [4] = assay: Antiproliferative activity against human A549 cells at 10^-7 mol/L after 72 hrs by MTT assay; conditions: A549, 72 h
A549 [5] = assay: Antiproliferative activity against human A549 cells at 10^-6 mol/L after 72 hrs by MTT assay; conditions: A549, 72 h
HL-60 [6] = assay: Antiproliferative activity against human HL60 cells at 10^-8 mol/L after 72 hrs by SRB assay; conditions: HL-60, 72 h
HL-60 [7] = assay: Antiproliferative activity against human HL60 cells at 10^-6 mol/L after 72 hrs by SRB assay; conditions: HL-60, 72 h
A549 [8] = assay: Antiproliferative activity against human A549 cells at 10^-8 mol/L after 72 hrs by MTT assay; conditions: A549, 72 h

`COc1cc2c3c(c4cc(OC)c(OC)cc4c2cc1OC)[C@H](NC(C)=O)[C@@H]1CCCN1C3` gave a GI50 (A549 [1]) greater than 10000 nM and a GI50 (HL-60 [2]) greater than 10000 nM.

`COc1ccc2c3c(c4cc(OC)c(OC)cc4c2c1)CN1CCCC[C@H]1C3` was tested, and the GI50 (A549 [1]) was 700 nM and the GI50 (HL-60 [2]) was 600 nM.

`COc1cc2c3c(c4cc(OC)c(OC)cc4c2cc1OC)[C@H](N)[C@@H]1CCCN1C3` was tested, and the GI50 (A549 [1]) was 1100 nM and the GI50 (HL-60 [2]) was 300 nM.

For `c1c2c(cc3c1c1c(c4cc5c(cc43)OCO5)CN3CCCC3C1)OCO2` (racemic), the inhibition at 0.1 µM (HL-60 [3]) was 8.3%, the inhibition at 0.1 µM (A549 [4]) was 5.2% and the inhibition at 1 µM (A549 [5]) was 40.8%. The inhibition at 0.01 µM (HL-60 [6]) was 10.4%, the inhibition at 1 µM (HL-60 [7]) was 13.6% and the inhibition at 0.01 µM (A549 [8]) was 5.7%.

`COc1cc2c3c(c4cc5c(cc4c2cc1OC)OCCO5)CC1CCCN1C3` (racemic) was tested, and the inhibition at 0.1 µM (HL-60 [3]) was 37%, the inhibition at 0.1 µM (A549 [4]) was 58.2% and the inhibition at 1 µM (A549 [5]) was 87.4%. The inhibition at 0.01 µM (HL-60 [6]) was 3.8%, the inhibition at 1 µM (HL-60 [7]) was 83.1% and the GI50 (A549 [1]) was 360 nM. It also gave an inhibition at 0.01 µM (A549 [8]) of 14%.

`COc1ccc2c3c(c4cc(OC)c(OC)cc4c2c1)[C@H](NC(=O)C(C)(C)C)[C@@H]1CCCN1C3` was tested, and the GI50 (A549 [1]) was greater than 10000 nM and the GI50 (HL-60 [2]) was greater than 10000 nM.

`COc1ccc2c3c(c4cc(OC)c(OC)cc4c2c1)CN1CCCC[C@@H]1C3` was tested, and the GI50 (A549 [1]) was 900 nM and the GI50 (HL-60 [2]) was 500 nM.

For `COc1ccc2c3c(c4cc(OC)c(OC)cc4c2c1)CN1CCC[C@H]1[C@H]3N`, the GI50 (A549 [1]) was 100 nM and the GI50 (HL-60 [2]) was 50 nM.

`COc1ccc2c3c(c4cc(OC)c(OC)cc4c2c1)CN1CCCC[C@@H]1[C@@H]3O` showed a GI50 (A549 [1]) of 300 nM and a GI50 (HL-60 [2]) of less than 1 nM.

In the case of `COc1ccc2c3c(c4cc(OC)c(OC)cc4c2c1)CN1CCCC[C@H]1[C@H]3O`, the GI50 (A549 [1]) is reported as 400 nM and the GI50 (HL-60 [2]) is reported as less than 1 nM.

Compound `COc1cc2c3c(c4cc(OC)c(OC)cc4c2cc1OC)[C@H](O)[C@@H]1CCCCN1C3` has a GI50 (A549 [1]) of 400 nM and a GI50 (HL-60 [2]) of 300 nM.

For `c1c2c(cc3c1c1c(c4cc5c(cc43)OCCO5)CN3CCCC3C1)OCCO2` (racemic), the inhibition at 0.1 µM (HL-60 [3]) was 8.2%, the inhibition at 0.1 µM (A549 [4]) was 6.3% and the inhibition at 1 µM (A549 [5]) was 38.6%. It also gave an inhibition at 0.01 µM (HL-60 [6]) of 0%, an inhibition at 1 µM (HL-60 [7]) of 11.2% and an inhibition at 0.01 µM (A549 [8]) of 8.7%.

`COc1ccc2c3c(c4cc(OC)c(OC)cc4c2c1)CN1CCC[C@H]1C3` gave a GI50 (A549 [1]) of 90 nM and a GI50 (HL-60 [2]) of 60 nM.

`COc1ccc2c3c(c4cc(OC)c(OC)cc4c2c1)[C@H](N)[C@@H]1CCCN1C3` gave a GI50 (A549 [1]) of 400 nM and a GI50 (HL-60 [2]) of 1600 nM.

`COc1ccc2c3c(c4cc(OC)c(OC)cc4c2c1)[C@H](O)[C@@H]1CCCN1C3` gave a GI50 (A549 [1]) greater than 10000 nM and a GI50 (HL-60 [2]) greater than 10000 nM.

`COc1cc2c3c(c4cc(OC)c(OC)cc4c2cc1OC)[C@@H](O)[C@@H]1CCCN1C3` showed an inhibition at 0.1 µM (HL-60 [3]) of 8.2%, an inhibition at 0.1 µM (A549 [4]) of 8.2% and an inhibition at 1 µM (A549 [5]) of 50%. The inhibition at 0.01 µM (HL-60 [6]) was 3.9%, the inhibition at 1 µM (HL-60 [7]) was 49.8% and the inhibition at 0.01 µM (A549 [8]) was 5.2%.

Work on `COc1ccc2c3c(c4cc(OC)c(OC)cc4c2c1)[C@H](O)[C@@H]1CCCCN1C3` yielded a GI50 (A549 [1]) of 1000 nM and a GI50 (HL-60 [2]) of 40 nM.

For `COc1cc2c3c(c4cc(OC)c(OC)cc4c2cc1OC)[C@@H](O)[C@H]1CCCN1C3`, the inhibition at 0.1 µM (HL-60 [3]) was 37.1%, the inhibition at 0.1 µM (A549 [4]) was 31.3% and the inhibition at 1 µM (A549 [5]) was 68.9%. For the same compound, the inhibition at 0.01 µM (HL-60 [6]) was 12.7%, the inhibition at 1 µM (HL-60 [7]) was 76% and the GI50 (A549 [1]) was 1290 nM. The inhibition at 0.01 µM (A549 [8]) was 12.3%.

Compound `COc1cc2c3c(c4cc(OC)c(OC)cc4c2cc1OC)CN1CCCC[C@@H]1C3` has a GI50 (A549 [1]) of less than 1 nM and a GI50 (HL-60 [2]) of less than 1 nM.

Compound `COc1cc2c3c(c4cc(OC)c(OC)cc4c2cc1OC)[C@H](NC(=O)C(C)(C)C)[C@@H]1CCCN1C3` has a GI50 (A549 [1]) greater than 10000 nM and a GI50 (HL-60 [2]) greater than 10000 nM.

`COc1ccc2c3c(c4cc(OC)c(OC)cc4c2c1)CN1CCC[C@H]1[C@H]3NC(C)=O` showed a GI50 (A549 [1]) of 1500 nM and a GI50 (HL-60 [2]) of 1200 nM.

In the case of `COc1cc2c3c(c4cc(OC)c(OC)cc4c2cc1OC)CN1CCCC1C3` (racemic) [(+/-)-TYLOPHORINE], the inhibition at 0.1 µM (HL-60 [3]) is reported as 40.5%, the inhibition at 0.1 µM (A549 [4]) is reported as 61.4% and the inhibition at 1 µM (A549 [5]) is reported as 72.3%. For the same compound, the inhibition at 0.01 µM (HL-60 [6]) was 14.9%, the inhibition at 1 µM (HL-60 [7]) was 71.3% and the GI50 (A549 [1]) was 1300 nM. For the same compound, the GI50 (HL-60 [2]) was 100 nM and the inhibition at 0.01 µM (A549 [8]) was 6%.
